Measurements reported in ChEMBL document CHEMBL4229508, “Nitric oxide donor-based FFA1 agonists: Design, synthesis and biological evaluation as potential anti-diabetic and anti-thrombotic agents” (Bioorg Med Chem, 2018).

Test system: Platelet
Assay: Antiplatelet activity in rabbit platelet rich plasma assessed as inhibition of ADP-induced platelet aggregation at 0.1 mM preincubated for 5 mins followed by ADP addition measured up to 5 mins in presence of NO scavenger carboxy-PTIO
Format: functional
Conditions: Oryctolagus cuniculus
How it was run: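 Run as the rabbit PRP turbidimetric assay: compound at 0.1 mM, 5 min preincubation at 37 °C, ADP 10 µM, maximal light transmission recorded within 5 min. Carboxy-PTIO (20 µM) was also incubated with the drug-platelet suspension. Inhibition % is relative to vehicle. Mean ± SD of three independent experiments.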

SMILES | inhibition at 100 µM [%]
Cc1cc(OCCCO[N+](=O)[O-])cc(C)c1-c1cccc(COc2ccc(OCC(=O)O)c(F)c2)c1 | 1.05
Cc1cc(OCCO[N+](=O)[O-])cc(C)c1-c1cccc(COc2ccc(OCC(=O)O)c(F)c2)c1 | 1.34
Cc1cc(OCCCCO[N+](=O)[O-])cc(C)c1-c1cccc(COc2ccc(OCC(=O)O)c(F)c2)c1 | 1.15

Biological target: Free fatty acid receptor 1 (Homo sapiens, UniProt O14842)
Sequence (O14842 whole entry): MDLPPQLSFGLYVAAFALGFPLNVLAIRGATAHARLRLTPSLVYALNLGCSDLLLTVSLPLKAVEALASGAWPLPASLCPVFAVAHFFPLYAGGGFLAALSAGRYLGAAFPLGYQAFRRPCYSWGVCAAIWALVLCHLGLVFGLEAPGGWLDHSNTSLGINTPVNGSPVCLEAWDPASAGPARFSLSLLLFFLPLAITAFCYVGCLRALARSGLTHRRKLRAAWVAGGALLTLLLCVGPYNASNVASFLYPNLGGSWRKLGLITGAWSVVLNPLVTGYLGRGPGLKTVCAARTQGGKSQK
Assay: Agonist activity at human FFA1 receptor expressed in CHO cells assessed as increase in intracellular calcium levels measured for 90 secs by Fluo 4-AM dye based FLIPR assay
Format: functional, cell-based
Conditions: not given
How it was run: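 CHO cells stably expressing human FFA1 were seeded at 15 K cells/well and grown 12 h at 37 °C, 5% CO2, then washed with HBSS. Ca2+ flux after compound addition was read on FLIPR for 90 s. Activity = [(A−B)/(C−B)]×100, with B = vehicle and C = 10 µM γ-linolenic acid.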

SMILES | EC50 [nM]
Cc1cc(OCCO[N+](=O)[O-])cc(C)c1-c1cccc(COc2ccc(OCC(=O)O)c(F)c2)c1 | 76.4
Cc1cc(OCCCCO[N+](=O)[O-])cc(C)c1-c1cccc(COc2ccc(OCC(=O)O)c(F)c2)c1 | 93.7

Results, then the compound that gave them:

EC50 [nM] | SMILES
61.5 | Cc1cc(OCCCO[N+](=O)[O-])cc(C)c1-c1cccc(COc2ccc(OCC(=O)O)c(F)c2)c1
54.2 | COc1cc(C)c(-c2cccc(COc3ccc(OCC(=O)O)c(F)c3)c2)c(C)c1

Test system: Mus musculus
Assay: Antidiabetic activity in ICR mouse assessed as reduction in plasma glucose AUC (0 to 90 mins) at 20 mg/kg, po dosed 30 mins prior to glucose challenge by OGTT relative to control
Format: functional
Design: scale not given: the % may be the effect or the level left
Conditions: not given
How it was run: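 Male ICR mice, fasted 12 h, randomized into groups (n = 6). Compound was given orally at 20 mg/kg in 0.5% methylcellulose 30 min before an oral glucose load (3 g/kg). Blood glucose was read by test strips at −30, 0, 15, 30, 60 and 90 min. AUC0–90min was calculated; mean ± SD.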

SMILES | Activity [%]
Cc1cc(OCCCS(C)(=O)=O)cc(C)c1-c1cccc(COc2ccc3c(c2)OC[C@H]3CC(=O)O)c1 | 32.3
Cc1cc(OCCCO[N+](=O)[O-])cc(C)c1-c1cccc(COc2ccc(OCC(=O)O)c(F)c2)c1 | 41.6

Test system: Platelet
Assay: Antiplatelet activity in rabbit platelet rich plasma assessed as inhibition of ADP-induced platelet aggregation at 0.1 mM preincubated for 5 mins followed by ADP addition measured up to 5 mins
Format: functional
Conditions: Oryctolagus cuniculus
How it was run: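 Rabbit blood was spun at 500 rpm for 10 min to give PRP, and then at 3000 rpm for 10 min to give PPP. PRP was preincubated in duplicate with compound (0.1 mM), vehicle or ticlopidine for 5 min at 37 °C. Aggregation was induced with ADP (10 µM), and light transmission at maximal aggregation was recorded within 5 min. Inhibition % = (A−B)/A×100 versus vehicle. Three independent experiments, mean ± SD.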

SMILES | inhibition at 100 µM [%]
Cc1cc(OCCCO[N+](=O)[O-])cc(C)c1-c1cccc(COc2ccc(OCC(=O)O)c(F)c2)c1 | 10.8
Cc1cc(OCCO[N+](=O)[O-])cc(C)c1-c1cccc(COc2ccc(OCC(=O)O)c(F)c2)c1 | 8.28
Cc1cc(OCCCCO[N+](=O)[O-])cc(C)c1-c1cccc(COc2ccc(OCC(=O)O)c(F)c2)c1 | 11.1
